The source made the active and inactive calls. The rule behind the calls is not given here.

The test system of the first assay is Rattus norvegicus. Kind of assay: Antihyperlipidemic activity in Triton-induced dyslipidemic Wistar rat model assessed as reduction in phospholipid level at 100 mg/kg, po. Type of assay: functional. The arrangement: scale not given: the % may be the effect or the level left. A digest of the protocol: (§1)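 Male Wistar rats, 8−10 weeks, about 160 g, fed normal pellet diet. Triton X-100 given at 400 mg/kg ip; compound given orally in 1% gum acacia. Retro-orbital blood taken 18 h after Triton and serum separated at 1500g for 10 min. TG and cholesterol measured by kit. Mean % change versus dyslipidemic control, 5 animals.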
Consider `CC(C)NCC(O)COc1ccc2c(=O)cc(-c3ccc(O)c(O)c3)oc2c1` (stereo unspecified), for which the Activity was found to be 13%.
On the same count and under the same terms, to `COc1cc(OC)cc(-c2cc(=O)c3ccc(OCC(O)CNC(C)(C)C)cc3o2)c1` (stereo unspecified) belongs 19%; to `Cc1ccc(COc2cc(OCc3ccc(C)cc3)cc(-c3cc(=O)c4ccc(OCC(O)CNC(C)(C)C)cc4o3)c2)cc1` (stereo unspecified), 16.2%.
In the case of `COc1cc(OC)cc(-c2cc(=O)c3ccc(OCC(O)CN4CCN(c5ccccc5)CC4)cc3o2)c1` (stereo unspecified), the Activity was 12.8%.
Consider `CC(C)(C)NCC(O)COc1ccc2c(=O)cc(-c3cc(O)cc(O)c3)oc2c1` (stereo unspecified), for which the Activity is reported as 4%.
With `CN(C)C(=N)NC(=N)N` [METFORMIN], the Activity was found to be 6.2%.
Still for that read-out and setting: the figure for `COc1cc(OC)cc(-c2cc(=O)c3ccc(OCC(O)CNC(C)C)cc3o2)c1` (stereo unspecified) is 21%; for `COc1ccc(-c2cc(=O)c3ccc(OCC(O)CN4CCN(c5ccccc5)CC4)cc3o2)cc1OC` (stereo unspecified) it is 22%; for `Cc1ccccc1COc1cc(OCc2ccccc2C)cc(-c2cc(=O)c3ccc(OCC(O)CNC(C)(C)C)cc3o2)c1` (stereo unspecified) it is 12.6%.
Still for that read-out and setting: the figure for `CC(C)NCC(O)COc1ccc2c(=O)cc(-c3cc(OCc4ccccc4)cc(OCc4ccccc4)c3)oc2c1` (stereo unspecified) is 8%; for `CC(C)(C)NCC(O)COc1ccc2c(=O)cc(-c3cc(OCc4ccccc4Cl)cc(OCc4ccccc4Cl)c3)oc2c1` (stereo unspecified) it is 11.3%.
The same measure, in the same setting: to `CC(C)(C)NCC(O)COc1ccc2c(=O)cc(-c3ccc(O)c(O)c3)oc2c1` (stereo unspecified) belongs 23%; to `Cc1ccc(COc2cc(OCc3ccc(C)cc3)cc(-c3cc(=O)c4ccc(OCC(O)CN(C(C)C)C(C)C)cc4o3)c2)cc1` (stereo unspecified), 4.67%; to `CC(C)NCC(O)COc1ccc2c(=O)cc(-c3ccc(OCc4ccccc4)c(OCc4ccccc4)c3)oc2c1` (stereo unspecified), 5%.

The subject of a further assay is Rattus norvegicus. Kind of assay: Antihyperlipidemic activity in Triton-induced dyslipidemic Wistar rat model assessed as reduction in cholesterol level at 100 mg/kg, po. The format is functional. The arrangement: scale not given: the % may be the effect or the level left. Put shortly: as §1
As for `CC(C)NCC(O)COc1ccc2c(=O)cc(-c3ccc(O)c(O)c3)oc2c1` (stereo unspecified), the Activity turned out to be 15%.
Turning to `COc1cc(OC)cc(-c2cc(=O)c3ccc(OCC(O)CNC(C)(C)C)cc3o2)c1` (stereo unspecified), the Activity is 21%.
Regarding `Cc1ccc(COc2cc(OCc3ccc(C)cc3)cc(-c3cc(=O)c4ccc(OCC(O)CNC(C)(C)C)cc4o3)c2)cc1` (stereo unspecified), the Activity stood at 11.2%.
On the same count and under the same terms, to `COc1cc(OC)cc(-c2cc(=O)c3ccc(OCC(O)CN4CCN(c5ccccc5)CC4)cc3o2)c1` (stereo unspecified) belongs 14.3%; to `CC(C)(C)NCC(O)COc1ccc2c(=O)cc(-c3cc(O)cc(O)c3)oc2c1` (stereo unspecified), 17%.
The same measure, in the same setting: the figure for `CN(C)C(=N)NC(=N)N` [METFORMIN] is 4.2%.
In the case of `COc1cc(OC)cc(-c2cc(=O)c3ccc(OCC(O)CNC(C)C)cc3o2)c1` (stereo unspecified), the Activity was 17%.
Turning to `COc1ccc(-c2cc(=O)c3ccc(OCC(O)CN4CCN(c5ccccc5)CC4)cc3o2)cc1OC` (stereo unspecified), the Activity was determined as 23%.
Still for that read-out and setting: the figure for `Cc1ccccc1COc1cc(OCc2ccccc2C)cc(-c2cc(=O)c3ccc(OCC(O)CNC(C)(C)C)cc3o2)c1` (stereo unspecified) is 22.3%; for `CC(C)NCC(O)COc1ccc2c(=O)cc(-c3cc(OCc4ccccc4)cc(OCc4ccccc4)c3)oc2c1` (stereo unspecified) it is 13%.
The same measure, in the same setting: to `CC(C)(C)NCC(O)COc1ccc2c(=O)cc(-c3cc(OCc4ccccc4Cl)cc(OCc4ccccc4Cl)c3)oc2c1` (stereo unspecified) belongs 12.5%.
Same read-out and setting: the figure for `CC(C)(C)NCC(O)COc1ccc2c(=O)cc(-c3ccc(O)c(O)c3)oc2c1` (stereo unspecified) is 21%; for `Cc1ccc(COc2cc(OCc3ccc(C)cc3)cc(-c3cc(=O)c4ccc(OCC(O)CN(C(C)C)C(C)C)cc4o3)c2)cc1` (stereo unspecified) it is 10.1%.
On to `CC(C)NCC(O)COc1ccc2c(=O)cc(-c3ccc(OCc4ccccc4)c(OCc4ccccc4)c3)oc2c1` (stereo unspecified), for which the Activity is 16%.

The next assay relates to Rattus norvegicus. Nature of the assay: Antihyperlipidemic activity in Triton-induced dyslipidemic Wistar rat model assessed as reduction in triglyceride level at 100 mg/kg, po. Type of assay: functional. The arrangement: scale not given: the % may be the effect or the level left. A digest of the protocol: as §1
As for `CC(C)NCC(O)COc1ccc2c(=O)cc(-c3ccc(O)c(O)c3)oc2c1` (stereo unspecified), the Activity came to 19%.
Consider `COc1cc(OC)cc(-c2cc(=O)c3ccc(OCC(O)CNC(C)(C)C)cc3o2)c1` (stereo unspecified), for which the Activity is on record as 17%.
Consider `Cc1ccc(COc2cc(OCc3ccc(C)cc3)cc(-c3cc(=O)c4ccc(OCC(O)CNC(C)(C)C)cc4o3)c2)cc1` (stereo unspecified), for which the Activity was found to be 12.8%.
Take `COc1cc(OC)cc(-c2cc(=O)c3ccc(OCC(O)CN4CCN(c5ccccc5)CC4)cc3o2)c1` (stereo unspecified): the Activity is given as 17.3%.
Same read-out and setting: the figure for `CC(C)(C)NCC(O)COc1ccc2c(=O)cc(-c3cc(O)cc(O)c3)oc2c1` (stereo unspecified) is 16%.
The same measure, in the same setting: to `CN(C)C(=N)NC(=N)N` [METFORMIN] belongs 5.9%; to `COc1cc(OC)cc(-c2cc(=O)c3ccc(OCC(O)CNC(C)C)cc3o2)c1` (stereo unspecified), 24%.
In the case of `COc1ccc(-c2cc(=O)c3ccc(OCC(O)CN4CCN(c5ccccc5)CC4)cc3o2)cc1OC` (stereo unspecified), the Activity worked out at 19%.
Same read-out and setting: to `Cc1ccccc1COc1cc(OCc2ccccc2C)cc(-c2cc(=O)c3ccc(OCC(O)CNC(C)(C)C)cc3o2)c1` (stereo unspecified) belongs 28.2%; to `CC(C)NCC(O)COc1ccc2c(=O)cc(-c3cc(OCc4ccccc4)cc(OCc4ccccc4)c3)oc2c1` (stereo unspecified), 11%; to `CC(C)(C)NCC(O)COc1ccc2c(=O)cc(-c3cc(OCc4ccccc4Cl)cc(OCc4ccccc4Cl)c3)oc2c1` (stereo unspecified), 18.7%.
For the compound `CC(C)(C)NCC(O)COc1ccc2c(=O)cc(-c3ccc(O)c(O)c3)oc2c1` (stereo unspecified), the Activity was found to be 25%.
Still for that read-out and setting: the figure for `Cc1ccc(COc2cc(OCc3ccc(C)cc3)cc(-c3cc(=O)c4ccc(OCC(O)CN(C(C)C)C(C)C)cc4o3)c2)cc1` (stereo unspecified) is 12.1%.
On the same count and under the same terms, the figure for `CC(C)NCC(O)COc1ccc2c(=O)cc(-c3ccc(OCc4ccccc4)c(OCc4ccccc4)c3)oc2c1` (stereo unspecified) is 14%.

The next assay has as its system Rattus norvegicus. Kind of assay: Antidiabetic activity in sucrose loaded Wistar rat model assessed as reduction in glucose levels at 100 mg/kg, po. The format is functional.
Consider `CC(C)NCC(O)COc1ccc2c(=O)cc(-c3ccc(O)c(O)c3)oc2c1` (stereo unspecified), for which the result was inactive.
For `COc1cc(OC)cc(-c2cc(=O)c3ccc(OCC(O)CNC(C)(C)C)cc3o2)c1` (stereo unspecified), the outcome was inactive.
In the case of `Cc1ccc(COc2cc(OCc3ccc(C)cc3)cc(-c3cc(=O)c4ccc(OCC(O)CNC(C)(C)C)cc4o3)c2)cc1` (stereo unspecified), the Activity is 13.6%.
`COc1cc(OC)cc(-c2cc(=O)c3ccc(OCC(O)CN4CCN(c5ccccc5)CC4)cc3o2)c1` (stereo unspecified): the outcome was inactive.
The same measure, in the same setting: to `CN(C)C(=N)NC(=N)N` [METFORMIN] belongs 22.1%; to `Cc1ccccc1COc1cc(OCc2ccccc2C)cc(-c2cc(=O)c3ccc(OCC(O)CNC(C)(C)C)cc3o2)c1` (stereo unspecified), 39.1%; to `CC(C)NCC(O)COc1ccc2c(=O)cc(-c3cc(OCc4ccccc4)cc(OCc4ccccc4)c3)oc2c1` (stereo unspecified), “inactive”.
Same read-out and setting: the figure for `CC(C)(C)NCC(O)COc1ccc2c(=O)cc(-c3cc(OCc4ccccc4Cl)cc(OCc4ccccc4Cl)c3)oc2c1` (stereo unspecified) is 14.8%; for `CC(C)(C)NCC(O)COc1ccc2c(=O)cc(-c3ccc(O)c(O)c3)oc2c1` (stereo unspecified) it is “inactive”; for `Cc1ccc(COc2cc(OCc3ccc(C)cc3)cc(-c3cc(=O)c4ccc(OCC(O)CN(C(C)C)C(C)C)cc4o3)c2)cc1` (stereo unspecified) it is 15.7%.
Still for that read-out and setting: to `CC(C)NCC(O)COc1ccc2c(=O)cc(-c3ccc(OCc4ccccc4)c(OCc4ccccc4)c3)oc2c1` (stereo unspecified) belongs 17.9%.

A further assay concerns Rattus norvegicus. Kind of assay: Antidiabetic activity in sucrose challenged streptozotocin-induced diabetic Sprague-Dawley rat model assessed as reduction in glucose levels at 100 mg/kg, po measured after 5 hrs. The format is functional. The arrangement: scale not given: the % may be the effect or the level left.
For `COc1cc(OC)cc(-c2cc(=O)c3ccc(OCC(O)CNC(C)(C)C)cc3o2)c1` (stereo unspecified), the Activity was 4.86%.
For the compound `CN(C)C(=N)NC(=N)N` [METFORMIN], the Activity was determined as 24.3%.
Same read-out and setting: to `COc1cc(OC)cc(-c2cc(=O)c3ccc(OCC(O)CNC(C)C)cc3o2)c1` (stereo unspecified) belongs “inactive”; to `COc1ccc(-c2cc(=O)c3ccc(OCC(O)CN4CCN(c5ccccc5)CC4)cc3o2)cc1OC` (stereo unspecified), 4.35%.
Same read-out and setting: the figure for `Cc1ccccc1COc1cc(OCc2ccccc2C)cc(-c2cc(=O)c3ccc(OCC(O)CNC(C)(C)C)cc3o2)c1` (stereo unspecified) is 23.2%.
On the same count and under the same terms, the figure for `CC(C)NCC(O)COc1ccc2c(=O)cc(-c3cc(OCc4ccccc4)cc(OCc4ccccc4)c3)oc2c1` (stereo unspecified) is 7.86%; for `CC(C)(C)NCC(O)COc1ccc2c(=O)cc(-c3cc(OCc4ccccc4Cl)cc(OCc4ccccc4Cl)c3)oc2c1` (stereo unspecified) it is 7.48%; for `Cc1ccc(COc2cc(OCc3ccc(C)cc3)cc(-c3cc(=O)c4ccc(OCC(O)CN(C(C)C)C(C)C)cc4o3)c2)cc1` (stereo unspecified) it is 12.2%.
Regarding `CC(C)NCC(O)COc1ccc2c(=O)cc(-c3ccc(OCc4ccccc4)c(OCc4ccccc4)c3)oc2c1` (stereo unspecified), the Activity stood at 12.4%.

Another assay has as its system Rattus norvegicus. Kind of assay: Antidiabetic activity in sucrose challenged streptozotocin-induced diabetic Sprague-Dawley rat model assessed as reduction in glucose levels at 100 mg/kg, po measured after 24 hrs. The format is functional. The arrangement: scale not given: the % may be the effect or the level left.
For the compound `COc1cc(OC)cc(-c2cc(=O)c3ccc(OCC(O)CNC(C)(C)C)cc3o2)c1` (stereo unspecified), the Activity is 2.36%.
The same measure, in the same setting: the figure for `CN(C)C(=N)NC(=N)N` [METFORMIN] is 19.4%; for `COc1cc(OC)cc(-c2cc(=O)c3ccc(OCC(O)CNC(C)C)cc3o2)c1` (stereo unspecified) it is “inactive”; for `COc1ccc(-c2cc(=O)c3ccc(OCC(O)CN4CCN(c5ccccc5)CC4)cc3o2)cc1OC` (stereo unspecified) it is 2.34%.
Still for that read-out and setting: to `Cc1ccccc1COc1cc(OCc2ccccc2C)cc(-c2cc(=O)c3ccc(OCC(O)CNC(C)(C)C)cc3o2)c1` (stereo unspecified) belongs 17.2%; to `CC(C)NCC(O)COc1ccc2c(=O)cc(-c3cc(OCc4ccccc4)cc(OCc4ccccc4)c3)oc2c1` (stereo unspecified), 2.23%.
With `CC(C)(C)NCC(O)COc1ccc2c(=O)cc(-c3cc(OCc4ccccc4Cl)cc(OCc4ccccc4Cl)c3)oc2c1` (stereo unspecified), the outcome was inactive.
Same read-out and setting: the entry for `Cc1ccc(COc2cc(OCc3ccc(C)cc3)cc(-c3cc(=O)c4ccc(OCC(O)CN(C(C)C)C(C)C)cc4o3)c2)cc1` (stereo unspecified) is “inactive”; for `CC(C)NCC(O)COc1ccc2c(=O)cc(-c3ccc(OCc4ccccc4)c(OCc4ccccc4)c3)oc2c1` (stereo unspecified) it is 2.34%.

Source of the values: ChEMBL document CHEMBL2169868, “Flavone-based novel antidiabetic and antidyslipidemic agents” (J Med Chem, 2012).
